Data set [1] is filed under the species Rattus norvegicus. The experiment in a line: Tested for inhibition of NMDA-induced cyclic GMP increase in rat cerebellar slices. The data set is classed as functional.
Data set [2] in a line: Dissociation constant (pKa). The data set is classed as physicochemical. A digest of the protocol:
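Measured in water at 23 °C from UV absorbance versus pH, using a pH meter calibrated with pH 5, 7 and 9 buffers. pH was stepped with 6 N HCl or NaOH to give 7–15 readings spanning the expected pKa, at 2–4 wavelengths with flow stopped. Spectra at pH 3 and 10 checked for decomposition. Simplex curve fit gave the pKa, reported as mean ± SD across wavelengths.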

Data set [3] deals with Glutamate receptor ionotropic, kainate (Rattus norvegicus) (UniProt P22756+Q01812+P42260+P42264+Q63273). As to the kind of experiment: Inhibition at Ionotropic glutamate receptor kainate was determined at a concentration of 200 uM in rat cerebellar slices.
Data set [4] in a line: Potentiometric pKa(in 25 mL of water) of the compound. The data set is classed as physicochemical.
Data set [5] in a line: potentiometric pKa(in 25 mL of 1 M NaCl) of the compound. The data set is classed as physicochemical.

With `N[C@H](CCCCSc1cc(Cl)ccc1O)C(=O)O`, the IC50 in data set [1] is > 10000 µM.

Consider `c1ccc(CSc2nc[nH]n2)cc1`, for which the pKa in data set [2] was found to be 9.5.

In the case of `NC(CCCCCS(=O)(=O)c1ccccc1O)C(=O)O` (stereo not drawn), the pKa in data set [2] came out at 7.38. The IC50 in data set [1] is > 10000 µM.

`NC(CCCCCSc1ccccc1O)C(=O)O` (stereo not drawn) yielded a pKa in data set [2] of 9.35. The compound also showed an IC50 in data set [1] of 310 µM.

Regarding `[O-][S+](Cc1ccccc1)c1ncc[nH]1` (stereo not drawn), the pKa in data set [2] was determined as 9.8.

Compound `c1ccc(CSc2c[nH]nn2)cc1` displayed a pKa in data set [2] of 8.2.

For the compound `O=S(=O)(Cc1ccccc1)c1nc[nH]n1`, the pKa in data set [2] is 6.23.

As for `[O-][S+](Cc1ccccc1)c1nc(O)n[nH]1` (stereo not drawn), the pKa in data set [2] stood at 5.2.

Regarding `NC(CCCSc1ccccc1O)C(=O)O` (stereo not drawn), the IC50 in data set [1] was > 10000 µM.

The compound `Nc1ccccc1SCCCCCC(N)C(=O)O` (stereo not drawn) had an inhibition in data set [3] of 20%. Also, 140 µM corresponded to half-maximal inhibition in data set [1] (IC50).

Turning to `NC(CCCSc1cc(Cl)ccc1O)C(=O)O` (stereo not drawn), the IC50 in data set [1] worked out at 260 µM.

`O=S(=O)(Cc1ccccc1)c1nc(O)n[nH]1` had a pKa in data set [2] of 4.79.

As to `NC(CCCCCSc1cc(Cl)ccc1O)C(=O)O` (stereo not drawn), the pKa in data set [2] came to 8.55. The compound also yielded an IC50 in data set [1] of 220 µM.

`O=S(=O)(Cc1ccccc1)c1ncc[nH]1` yielded a pKa in data set [2] of 8.67.

In the case of `Oc1n[nH]c(SCc2ccccc2)n1`, in data set [2], the pKa was 7.85.

For `[O-][S+](Cc1ccccc1)c1nc[nH]n1` (stereo not drawn), the pKa in data set [2] stood at 7.38.

In data set [2], `c1ccc(CSc2ncc[nH]2)cc1` displayed a pKa of 11.6.

With `[O-][S+](Cc1ccccc1)c1c[nH]nn1` (stereo not drawn), the pKa in data set [2] amounted to 6.09.

Regarding `O=S(=O)(Cc1ccccc1)c1c[nH]nn1`, the pKa in data set [2] is 5.15.

Consider `NC(CCCCC[S+]([O-])c1ccccc1O)C(=O)O` (stereo not drawn), for which, in data set [1], the 50% inhibitory concentration (IC50) is > 10000 µM.

With `NC(CCCCCP(=O)(O)O)C(=O)O` (stereo not drawn) [AP-7], the pKa in data set [4] was 7.72; in data set [5], 9.84; in data set [2], 2.64. Moreover, in data set [1], half-maximal inhibition (IC50) required 35 µM.

Values taken from ChEMBL document CHEMBL1125079, “A unified approach to systematic isosteric substitution for acidic groups and application to NMDA antagonists related to 2-amino-7-phosphonoheptanoate” (J Med Chem, 1990).
